Reference: ChEMBL document CHEMBL4765426, “Design, synthesis and in vitro anti-influenza A virus evaluation of novel quinazoline derivatives containing S-acetamide and NH-acetamide moieties at C-4” (Eur J Med Chem, 2020)

Tests used:
[1] = Cytotoxicity against human A549 cells assessed as reduction in cell viability after 48 hrs by CCK8 assay; format: cell-based
[2] = tested on: Influenza A virus; test: Antiviral activity against Influenza A virus A/WSN/33(H1N1) infected in HEK293T-Gluc cells assessed as inhibition of virus infection at 10 uM pretreated for 2 hrs followed by viral infection and measured after 24 hrs by Gaussia luciferase reporter gene assay; format: functional; conditions: A/WSN/1933(H1N1), HEK-293T, time 26 hrs
Procedure, shortened: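 A single-concentration screen at 10 μM was run against A/WSN/33 (H1N1) in HEK293T-Gluc reporter cells. These cells carry a stably transfected pLenti6-Gluc construct expressing negative-strand Gaussia luciferase RNA that is converted to positive strand upon infection. Inhibition ratio of infection was read from Gluc activity.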

[3] = tested on: Influenza A virus; test: Antiviral activity against Influenza A virus A/WSN/33(H1N1) infected in HEK293T-Gluc cells pretreated for 2 hrs followed by viral infection and measured after 24 hrs by Gaussia luciferase reporter gene assay; format: functional, organism-based; conditions: A/WSN/1933(H1N1), HEK-293T
Procedure, shortened: (§1)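 Reporter cells were HEK293T cells stably transfected with pLenti6-Gluc, which constitutively expresses negative-strand Gaussia luciferase RNA that becomes positive-strand on IAV infection. Cells were infected with A/WSN/33 or A/PR/8/1934 (H1N1). Antiviral activity was read as Gluc signal, and IC50 values were derived. Ribavirin served as positive control.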

[4] = Cytotoxicity against human HEK293T cells assessed as reduction in cell viability after 48 hrs by CCK8 assay; format: cell-based, HEK-293T
[5] = Selectivity index, ratio of CC50 for human HEK293T cells to IC50 for Influenza A virus A/WSN/33(H1N1) infected in HEK293T-Gluc cells; format: toxicity, cell-based; conditions: read-out: Ratio CC50/IC50
[6] = tested on: Influenza A virus; test: Antiviral activity against Influenza A virus A/PR/8/34 (H1N1) infected in HEK293T-Gluc cells pretreated for 2 hrs followed by viral infection and measured after 24 hrs by Gaussia luciferase reporter gene assay; format: functional, organism-based; conditions: A/Puerto Rico/8/1934(H1N1), HEK-293T; procedure, shortened: as §1

Row | SMILES | CC50 at 48 h [1] [µM] | inhibition at 10 µM [2] [%] | IC50 [3] [µM] | CC50 at 48 h [4] [µM] | selectivity ratio [5] | IC50 [6] [µM]
1 | O=C(CNc1nc(N2CCc3ccccc3C2)nc2ccccc12)Nc1ccccc1 | 10.7 | 98.2 | 3.88 | 36.6 | 9.44 | 0.41
2 | NC(=O)c1ncn([C@@H]2O[C@H](CO)[C@@H](O)[C@H]2O)n1 [RIBAVIRIN] | – | – | – | > 100 | > 6.51 | –
3 | O=C(CNc1nc(N2CCCC2)nc2ccccc12)NCc1ccco1 | – | – | 39.4 | > 100 | > 2.54 | –
4 | O=C(COc1cccc2ccccc12)Nc1ccc(F)cc1 | – | 78 | 5.22 | > 100 | > 19.1 | –
5 | O=C(CNc1nc(N2CCOCC2)nc2ccccc12)NCc1ccccc1 | > 100 | – | 3.83 | > 100 | > 26.1 | 6.05
6 | CCN(CC)c1nc(SCC(=O)NCc2ccccc2)c2ccccc2n1 | – | – | 19.2 | > 100 | > 5.22 | –
7 | O=C(CSc1nc(N2CCCC2)nc2ccccc12)NC1CC1 | – | – | 38.2 | > 100 | > 2.61 | –
8 | O=C(CNc1nc(N2CCCC2)nc2ccccc12)Nc1ccccc1 | 19 | 95.8 | 1.88 | 23.3 | 12.4 | 1.47
